Compound activity deposited in PubChem by several laboratories.
Sampled rows, rich in hits. Any-hit rate of the full collection: about 0.74%.
Biofilm kill mix: mixtures killing C. albicans biofilm; C. albicans biofilm persisters + clotrimazole, fluorescence viability; primary screen in compound mixtures of four per well; inhibition, % at 7.6 µM; hit rate 0.02% among 120,000; AID 1242;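 active means inhibition above 30.3% in the primary screen of four-compound pools, then above 30% when the compound was retested; inconclusive means passed the primary limit but could not be retested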;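 further: compounds exposed to preformed 24 h biofilms for 48 h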
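Incubation: 24 h biofilm formation, then 48 h compound exposure, 37 °C | Material: C. albicans biofilms | Buffer or medium: RPMI/MOPS medium, pH 7.0 | Measured by: 2-h Alamar Blue fluorescence, 535/590 nm excitation/emission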
RGS16-Gao: RGS16-Galphao interaction regulator (human). binding response (% of control), % at 10 µM. AID 1441. hit rate 0.38% among 220,000. bead-based flow cytometry RGS16-Galphao binding, fluorescence; actives lie on both sides. O15492+P09471;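 further: Galphao activated by GDP with aluminum fluoride before binding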
RGS4-Gao reg: modulates binding of RGS4 to human Galphao. P09471. Multiplexed bead flow cytometry; actives lie on both sides. binding response (% of control), % at 10 µM. hit rate 0.33% among 220,000; in the data active means binding response below about 49% or above about 150%; inactive means in between;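 further: fluorescent Galphao activated with aluminum fluoride binding bead-coupled RGS4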
Target sequence (P09471 whole entry, looked up): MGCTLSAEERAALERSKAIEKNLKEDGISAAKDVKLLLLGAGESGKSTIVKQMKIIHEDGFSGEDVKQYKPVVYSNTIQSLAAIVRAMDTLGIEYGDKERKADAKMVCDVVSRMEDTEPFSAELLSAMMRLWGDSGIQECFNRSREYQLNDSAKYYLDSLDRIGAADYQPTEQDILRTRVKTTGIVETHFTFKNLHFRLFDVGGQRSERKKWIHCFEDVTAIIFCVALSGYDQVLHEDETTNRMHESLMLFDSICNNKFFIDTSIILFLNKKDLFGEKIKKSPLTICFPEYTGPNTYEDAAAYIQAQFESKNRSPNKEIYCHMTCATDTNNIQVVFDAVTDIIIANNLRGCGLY
RGS7-Gao: human RGS7-Galphao interaction regulation; P09471; Multiplexed bead flow cytometry, RGS7-Galphao binding; actives lie on both sides; binding response (% of control), % at 10 µM; hit rate 0.35% among 220,000; AID 1439; in the data active means binding response below about 49% or above about 150%; inconclusive means no clear call, values can overlap the other calls; inactive means in between;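 further: fluorescent Galphao held in activated GDP-AlF4 state binding bead-coupled RGS7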
RGS8-Gao: human RGS8-Galphao interaction regulation; P09471; multiplexed bead flow cytometry, RGS8-Galphao binding; actives lie on both sides; response (percent of control binding), % at 10 µM; hit rate 0.34% among 220,000; AID 1423; in the data active means response below about 60% or above about 140%; inactive means in between;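 further: Galphao activated as the GDP aluminium fluoride complex binding bead-coupled RGS8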
RGS-Gao: regulators of human RGS4-Galphao interaction; shares compounds with RGS16-Gao; multiplexed bead flow cytometry, RGS–Galpha-o binding; hit rate 99% among 1,600; RGS4–Galpha-o binding response, % at 10 µM;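 further: fluorescently labeled Galpha-o bound to GDP with aluminium fluoride binding biotinylated RGS beads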
Avidin counter: counter-screen: compounds disrupting biotin binding to avidin beads. 1,700 tested, under 10 active. inhibition, % at 10 µM. streptavidin beads, fluorescein-biotin binding, flow cytometry. shares compounds with RGS16-Gao;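 active means inhibition above 50%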;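 further: median green fluorescence of gated singlet beads compared with DMSO control wells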
RGS8-Gao single: RGS8-Galphao interaction regulation, single point confirmation; shares compounds with RGS16-Gao; bead-based flow cytometry RGS8-Galphao binding, fluorescence; actives lie on both sides; binding response (% of control), % at 10 µM; hit rate 3% among 1,700; AID 1836; in the data active means binding response below about 72% or above about 130%; inactive means in between;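 further: Galphao activated as GDP AlF4 complex before binding bead RGS8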
RGS7-Gao single: RGS7-Galphao interaction regulation, single point confirmation. hit rate 7.8% among 1,700. response (percent of control binding), % at 10 µM. bead-based flow cytometry RGS7-Galphao binding; actives lie on both sides. shares compounds with RGS16-Gao; in the data active means response below about 75% or above about 130%; inactive means in between;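 further: fluorescent Galphao activated with GDP and aluminum fluoride binding bead-coupled RGS7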
RGS16-Gao single: RGS16-Galphao interaction regulation, single point confirmation | hit rate 4% among 1,700 | bead-based flow cytometry, RGS16-Galphao binding; actives lie on both sides | shares compounds with RGS16-Gao | response (% of control binding), % at 10 µM; in the data active means response below about 74% or above about 130%; inactive means in between;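 further: Galphao activated as the GDP aluminium fluoride complex binding bead-coupled RGS16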
RGS4-Gao confirm: RGS4-Galphao interaction regulation, single point confirmation; shares compounds with RGS16-Gao; binding response (% of control), % at 10 µM; hit rate 4% among 1,700; AID 1840; RGS4-Galphao binding, multiplexed bead flow cytometry; actives lie on both sides; in the data active means binding response below about 74% or above about 130%; inactive means in between
RGS19-Gao conf: RGS19-Galphao interaction regulation, single point confirmation; response (percent of control binding), % at 10 µM; bead-based flow cytometry RGS19-Galphao binding; actives lie on both sides; hit rate 5% among 1,700; AID 1841; shares compounds with RGS16-Gao; in the data active means response below about 50% or above about 160%; inactive means in between
Of the large screens only hits and unclear results are named; the others gave an inactive call (follow-up assays come after a bar, where shown); [ ] = remark or other dose. Unless noted, how the calls were made is not given here.

O=c1c2ccccc2sn1-c1cc(S(=O)(=O)N2CCOCC2)ccc1N1CCOCC1	RGS16-Gao 0.6, RGS8-Gao 48 (no result: Biofilm kill mix) | RGS-Gao 99
Cc1ccc(C2(C)NC(=O)N(CC(=O)NCCC3=CCCCC3)C2=O)cc1 (stereo not drawn)	none (no result: Biofilm kill mix)
CCCN(Cc1nnc(-c2ccccc2Cl)o1)C(=O)c1cc([N+](=O)[O-])cc([N+](=O)[O-])c1	none
COc1ccc(OC)c2c1C(=O)C(Cl)=C(Cl)C2=O	RGS16-Gao -14.4, RGS7-Gao inconclusive, RGS8-Gao 44.7 | RGS-Gao 57.6
O=C(Nc1ccccc1N1CCOCC1)c1cc(Br)c(Br)s1	RGS7-Gao inconclusive
CCc1nc(C)ccc1OC(=O)C12CC3CC(CC(C3)C1)C2	none
CCCCn1c(=O)[nH]c(=O)c2c1nc(-c1ccccc1F)n2Cc1ccccc1OC	none
Cc1ccc(N2C(=N)/C(=C3/Nc4ccccc4S3)C(c3ccccc3)C2=O)cc1 (stereo not drawn)	none
O=C(NCCOC(=O)c1ccccc1C(=O)OCCNC(=O)c1cccnc1)c1cccnc1	none (no result: Biofilm kill mix)
O=C(NCc1ccco1)c1ccc(COc2ccc(Cl)cc2)cc1	RGS16-Gao 12 | RGS-Gao 89 | Avidin counter inactive | RGS8-Gao single inactive | RGS7-Gao single inactive | RGS16-Gao single inactive | RGS4-Gao confirm inactive | RGS19-Gao conf inactive
CCC(OC(=O)c1cc2sccc2n1C)C(=O)NCC1CCCO1 (stereo not drawn)	RGS16-Gao 203[activator], RGS4-Gao reg 190[activator], RGS7-Gao 161[activator] (no result: Biofilm kill mix) | Avidin counter inactive | RGS8-Gao single inactive | RGS7-Gao single inactive | RGS16-Gao single inactive | RGS4-Gao confirm inactive | RGS19-Gao conf inactive
CCOC(=O)/C(=N\Nc1ccccc1)P(=O)(c1ccccc1)c1ccccc1	RGS7-Gao inconclusive
C=CCn1c(CCNC(=O)c2ccccc2F)nnc1SCc1nc2ccccc2c(=O)[nH]1	none (no result: Biofilm kill mix)
CN(C)C(=O)C[n+]1cccc(/C=N/O)c1	RGS16-Gao 251[activator], RGS8-Gao 142[activator] | RGS-Gao 114 | Avidin counter inactive | RGS8-Gao single inactive | RGS7-Gao single inactive | RGS16-Gao single inactive | RGS4-Gao confirm inactive | RGS19-Gao conf inactive
O=C(N/N=C/c1cc([N+](=O)[O-])ccc1Cl)c1cc(-c2ccccc2)nc2ccccc12	RGS7-Gao inconclusive
Cc1cccc(/C(N)=N/OC(=O)C23CC4CC(CC(C4)C2)C3)c1	RGS16-Gao 12.1, RGS8-Gao 55.7 | RGS-Gao 80.1 | Avidin counter inactive | RGS8-Gao single inactive | RGS7-Gao single inactive | RGS16-Gao single inactive | RGS4-Gao confirm inactive | RGS19-Gao conf inactive
O=C(NCc1ccccc1)c1ncn[nH]1	RGS7-Gao inconclusive
COCCN(C(=S)Nc1ccc(C)cc1C)C(C)c1ccco1 (stereo not drawn)	RGS4-Gao reg 160.2[activator], RGS8-Gao 164.3[activator] | Avidin counter inactive | RGS8-Gao single inactive | RGS7-Gao single inactive | RGS16-Gao single inactive | RGS4-Gao confirm inactive | RGS19-Gao conf inactive
CCOC(=O)c1ccc(NC(=O)N2CCN(c3cccc(OC)c3)CC2)cc1	RGS7-Gao inconclusive
